Active and inactive are the calls of the source. No cut-off for these calls is given here.
Columns and labels:
[1] = target: Sigma intracellular receptor 2 (Homo sapiens, UniProt Q5BJF2); assay: Binding affinity to sigma 2 receptor (unknown origin) assessed as inhibition constant
Method in brief: (§1)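 Radioligand displacement at S1R with [3H](+)pentazocine (15 nM) and at S2R with [3H]DTG (25 nM); S2R assay includes 1 μM cold (+)pentazocine to mask S1R sites. Bound radioactivity counted by scintillation. IC50 and Hill slope from non-linear Hill fit of competition curves; Ki by Cheng–Prusoff using radioligand concentration and KD from Scatchard plot.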

[2] = Selectivity index, ratio of Ki for sigma 2 receptor (unknown origin) to Ki for sigma 1 receptor (unknown origin)
[3] = target: T1, Sigma non-opioid intracellular receptor 1 (Homo sapiens, UniProt Q99720); assay: Binding affinity to sigma 1 receptor (unknown origin) assessed as inhibition constant; method in brief: as §1
T1 sequence (Q99720 whole entry): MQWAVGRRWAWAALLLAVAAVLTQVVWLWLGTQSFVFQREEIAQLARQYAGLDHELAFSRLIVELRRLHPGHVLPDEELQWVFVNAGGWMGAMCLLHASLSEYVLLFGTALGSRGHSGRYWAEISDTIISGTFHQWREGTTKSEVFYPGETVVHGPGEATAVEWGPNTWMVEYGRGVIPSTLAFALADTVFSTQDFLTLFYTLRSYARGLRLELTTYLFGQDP

[4] = target: Glutamate [NMDA] receptor (Homo sapiens) (UniProt Q05586+Q12879+Q13224+O15399+O60391+Q14957+Q8TCU5); assay: Displacement of [3H]CGP39653 from human NMDAR at 25 nM by scintillation counting analysis; assay type: protein-complex assay
Method in brief: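 NMDA receptor binding with [3H]CGP39653 (5 nM) as radioligand, test compound at 25 nM; displacement read by scintillation counting and reported as % inhibition of control specific binding.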

[5] = target: T1, Sigma non-opioid intracellular receptor 1; assay: Displacement of [3H]-(+)-pentazocine from sigma 1 receptor (unknown origin) at 25 nM by scintillation counting analysis; settings: filed as agonist
Method in brief: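 Single-concentration screen at 25 nM test compound against [3H](+)pentazocine (15 nM) at S1R; scintillation counting; result given as % inhibition of control specific binding, i.e. 100 minus measured/control specific binding ×100.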

SH-SY5Y [6] = assay: Cytotoxicity against human SH-SY5Y cells assessed as reduction in cell viability at 5 uM incubated for 72 hrs by MTT assay; assay type: toxicity, cell-based
Method in brief: (§2)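 SH-SY5Y cells kept in DMEM/10% FBS, 2 mM glutamine, 37 °C, 5% CO2; ~7000 cells/well, after 1 day given compound (six concentrations, 0.1–100 μM; DMSO stocks 10 mM) in 2% FBS medium for 72 h. MTT (0.5% w/v, 2 h), formazan dissolved in DMSO, absorbance read; triplicates, % of untreated control.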

[7] = Cytotoxicity against human SH-SY5Y cells assessed as reduction in cell viability incubated for 72 hrs by MTT assay; assay type: toxicity, cell-based; method in brief: as §2
SH-SY5Y [8] = assay: Neuroprotective activity in human SH-SY5Y cells assessed as prevention of NMDA induced cytotoxicity by measuring cell viability at 0.1 to 0.5 uM incubated for 24 hrs in presence of NMDA by MTT assay; assay type: functional, cell-based; settings: dose 0.1-0.5 µM
Method in brief: (§3)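 SH-SY5Y cells (~7000/well) co-incubated 24 h at 37 °C in 2% FBS medium with toxic stimulus (NMDA 250 μM or oligomycin 2.5 μM) plus compound at 0.1–5 μM. Viability by MTT, expressed as % of control.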

SH-SY5Y [9] = assay: Neuroprotective activity in human SH-SY5Y cells assessed as prevention of NMDA induced cytotoxicity by measuring cell viability at 1 to 5 uM incubated for 24 hrs in presence of NMDA by MTT assay; assay type: functional, cell-based; settings: dose 1-5 µM; method in brief: as §3
PC-12 [10] = assay: Neuroprotective activity in rat PC12 cells assessed as induction of NGF-mediated neurite outgrowth at 0.5 uM by neurite outgrowth assay (Rvb=26 +/- 4%); assay type: functional
Method in brief: (§4)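 PC12 cells stimulated with NGF (2.5 nM) and treated with compound up to 5 μM, alone or after pre-treatment with S1R antagonist NE-100 (3 μM); read-out is percentage of cells bearing neurite sprouts; mean ± SEM of three independent experiments.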

PC-12 [11] = assay: Neuroprotective activity in rat PC12 cells assessed as induction of NGF-mediated neurite outgrowth at 0.5 uM in presence of NE-100 by neurite outgrowth assay; assay type: functional, cell-based; method in brief: as §4

Sigma intracellular receptor 2, sequence (Q5BJF2 whole entry): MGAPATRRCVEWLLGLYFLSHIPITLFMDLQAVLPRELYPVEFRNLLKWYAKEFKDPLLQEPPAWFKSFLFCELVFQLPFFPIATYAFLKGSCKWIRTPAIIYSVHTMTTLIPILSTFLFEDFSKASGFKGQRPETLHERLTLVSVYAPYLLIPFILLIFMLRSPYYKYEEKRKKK

Structure (SMILES)	Ki [1] [nM]	Ratio Ki [2]	Ki [3] [nM]	other results
COc1ccc(CCN2CCN(CCCc3ccccc3)CC2)cc1OC [[11C]SA4503]	63	–	–	–
c1ccc(CN2CCN(CC3CSC4(CCCCC4)O3)CC2)cc1 (configuration not stated)	91	70	1.3	–
c1ccc(CN2CCN(CCCOC3CCCCC3)CC2)cc1	–	–	–	Activity [4]: < 11.9%; Activity [5]: > 95%
c1ccc(CN2CCN(CC3COC4(CCCCC4)O3)CC2)cc1 (configuration not stated)	35	47	0.74	–
c1ccc(CN2CCN(CCCSC3CCCCC3)CC2)cc1	–	–	–	Activity [4]: < 11.9%; Activity [5]: > 95%
CC12CC3CC(C)(C1)CC(N)(C3)C2 [MEMANTINE]	–	–	–	Activity (SH-SY5Y [6]): 70%; CC50 at 72 h [7]: 98000 nM; Activity (SH-SY5Y [8]): Active; Activity (SH-SY5Y [9]): inactive
CN(C)CC1CCOC1(c1ccccc1)c1ccccc1 (configuration not stated) [BLARCAMESINE]	–	–	6.3	–
CC1(C)SCC(CN2CCC(Cc3ccccc3)CC2)S1 (configuration not stated)	12	24	0.5	–
c1ccc(CN2CCN(CC3CSCS3)CC2)cc1 (configuration not stated)	–	43	–	–
C[C@H](CCN1CCCCC1)c1ccc(-c2ccccc2)cc1	–	–	–	Activity (PC-12 [10]): 36%; Activity (PC-12 [11]): inactive
c1ccc(CN2CCN(CCSc3ccccc3)CC2)cc1	–	–	–	Activity [4]: < 11.9%; Activity [5]: > 95%
c1ccc(CC2CCN(CC3CSC4(CCCCC4)S3)CC2)cc1 (configuration not stated)	5	0.4	12	–
